Experimental data as given in ChEMBL document CHEMBL2150968, “Development of a bifunctional chelating agent containing isothiocyanate residue for one step F-18 labeling of peptides and application for RGD labeling” (Bioorg Med Chem, 2012).

Columns and labels:
Pancreas [1] = test: Drug uptake in pancreas of BALB/c nude mouse xenografted with human U87MG cells over expressing […] integrin at 0.148 MBq/0.1 mL after 60 mins by gamma counting in presence of 3 mg/kg c(RGDyk); format: ADME, organism-based, U-87MG ATCC; parameters: dose 3 mg/kg; conditions: in vivo, 1 h
Outline: (§1)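 Male BALB/c nude mice received 2 × 10^5 U87MG human glioma cells s.c. in the right shoulder, 11 days before tracer. Tracer was given by tail vein; blocking groups were co-injected with cold c(RGDyK) 3 mg/kg. Mice were killed at 60 min; organs and blood were weighed and gamma counted, and %ID/g was calculated. n = 8; Student's t-test.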

Blood [2] = test: Drug uptake in blood of BALB/c nude mouse xenografted with human U87MG cells overexpressing […] integrin at 0.148 MBq/0.1 mL after 60 mins by gamma counting in presence of 3 mg/kg c(RGDyk); format: ADME, organism-based, U-87MG ATCC; parameters: dose 3 mg/kg; conditions: in vivo, 1 h; outline: as §1
Muscle tissue [3] = test: Drug uptake in muscle of BALB/c nude mouse xenografted with human U87MG cells over expressing […] integrin at 0.148 MBq/0.1 mL after 60 mins by gamma counting in presence of 3 mg/kg c(RGDyk); format: ADME, organism-based, U-87MG ATCC; parameters: dose 3 mg/kg; conditions: in vivo, 1 h; outline: as §1
Lung [4] = test: Drug uptake in lung of BALB/c nude mouse xenografted with human U87MG cells over expressing […] integrin at 0.148 MBq/0.1 mL after 60 mins by gamma counting in presence of 3 mg/kg c(RGDyk); format: ADME, organism-based, U-87MG ATCC; parameters: dose 3 mg/kg; conditions: in vivo, 1 h; outline: as §1
Liver [5] = test: Drug uptake in liver of BALB/c nude mouse xenografted with human U87MG cells over expressing […] integrin at 0.148 MBq/0.1 mL after 60 mins by gamma counting in presence of 3 mg/kg c(RGDyk); format: ADME, organism-based, U-87MG ATCC; parameters: dose 3 mg/kg; conditions: in vivo, 1 h; outline: as §1
Spleen [6] = test: Drug uptake in spleen of BALB/c nude mouse xenografted with human U87MG cells over expressing […] integrin at 0.148 MBq/0.1 mL after 60 mins by gamma counting in presence of 3 mg/kg c(RGDyk); format: ADME, organism-based, U-87MG ATCC; parameters: dose 3 mg/kg; conditions: in vivo, 1 h; outline: as §1
Stomach [7] = test: Drug uptake in stomach of BALB/c nude mouse xenografted with human U87MG cells over expressing […] integrin at 0.148 MBq/0.1 mL after 60 mins by gamma counting in presence of 3 mg/kg c(RGDyk); format: ADME, organism-based, U-87MG ATCC; parameters: dose 3 mg/kg; conditions: in vivo, 1 h; outline: as §1
Intestine [8] = test: Drug uptake in intestine of BALB/c nude mouse xenografted with human U87MG cells over expressing […] integrin at 0.148 MBq/0.1 mL after 60 mins by gamma counting in presence of 3 mg/kg c(RGDyk); format: ADME, organism-based, U-87MG ATCC; parameters: dose 3 mg/kg; conditions: in vivo, 1 h; outline: as §1
Kidney [9] = test: Drug uptake in kidney of BALB/c nude mouse xenografted with human U87MG cells over expressing […] integrin at 0.148 MBq/0.1 mL after 60 mins by gamma counting in presence of 3 mg/kg c(RGDyk); format: ADME, organism-based, U-87MG ATCC; parameters: dose 3 mg/kg; conditions: in vivo, 1 h; outline: as §1
Bone [10] = test: Drug uptake in bone of BALB/c nude mouse xenografted with human U87MG cells over expressing […] integrin at 0.148 MBq/0.1 mL after 60 mins by gamma counting in presence of 3 mg/kg c(RGDyk); format: ADME, organism-based, Bone element, U-87MG ATCC; parameters: dose 3 mg/kg; conditions: in vivo, 1 h; outline: as §1
[11] = Drug uptake in human U87MG cells over expressing […] integrin xenografted in BALB/c nude mouse tumor at 11.1 MBq/0.1 mL, iv after 2 hrs by PET/CT imaging; format: ADME, organism-based, Neoplasm, U-87MG ATCC; conditions: in vivo
Outline: (§2)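 Glioma-xenografted BALB/c nude mice were injected by tail vein; inhibition groups were co-injected with cold c(RGDyK) 3 mg/kg. Under 2% isoflurane, dynamic small-animal PET/CT was acquired at 1 and 2 h, with decay-corrected images. SUV = tissue activity concentration (MBq/mL) / (injected dose (MBq) / body weight (g)). Normal tissue reference was the left shoulder.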

Urinary bladder = test: Drug uptake in bladder of BALB/c nude mouse xenografted with human U87MG cells over expressing […] integrin at 11.1 MBq/0.1 mL, iv after 1 to 2 hrs by PET/CT imaging; format: ADME, organism-based, U-87MG ATCC; conditions: in vivo; outline: as §2
[12] = Chemical stability of the compound after 4 hrs by ITLC-SG analysis; format: physicochemical
Outline: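 After Al18F labeling (pH 4 sodium acetate buffer, 110 °C, 10 min), stability of the labeled conjugate was followed in the labeling medium at room temperature for 240 min. Decomposition was checked by ITLC-SG; unbound [18F]AlF stays at the origin, the labeled peptide runs to the solvent front.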

[13] = Stability of the compound in human serum for 4 hrs by ITLC-SG analysis; format: ADME, cell-free
Outline: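 Labeled conjugate was incubated in human serum at 37 °C for 240 min. Decomposition was checked by ITLC-SG; unbound [18F]AlF stays at the origin, the labeled peptide runs to the solvent front.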

[14] = Drug uptake in human U87MG cells over expressing […] integrin xenografted BALB/c nude mouse tumor at 0.148 MBq/0.1 mL, iv after 60 mins by gamma counting; format: ADME, organism-based, Neoplasm, U-87MG ATCC; conditions: in vivo, 1 h; outline: as §1
Blood [15] = test: Drug uptake in blood of BALB/c nude mouse xenografted with human U87MG cells over expressing […] integrin at 0.148 MBq/0.1 mL, iv after 60 mins by gamma counting; format: ADME, organism-based, U-87MG ATCC; conditions: in vivo, 1 h; outline: as §1
Muscle tissue [16] = test: Drug uptake in muscle of BALB/c nude mouse xenografted with human U87MG cells over expressing […] integrin at 0.148 MBq/0.1 mL, iv after 60 mins by gamma counting; format: ADME, organism-based, U-87MG ATCC; conditions: in vivo, 1 h; outline: as §1
Pancreas [17] = test: Drug uptake in pancreas of BALB/c nude mouse xenografted with human U87MG cells over expressing […] integrin at 0.148 MBq/0.1 mL, iv after 60 mins by gamma counting; format: ADME, organism-based, U-87MG ATCC; conditions: in vivo, 1 h; outline: as §1
Heart [18] = test: Drug uptake in heart of BALB/c nude mouse xenografted with human U87MG cells over expressing […] integrin at 0.148 MBq/0.1 mL, iv after 60 mins by gamma counting; format: ADME, organism-based, U-87MG ATCC; conditions: in vivo, 1 h; outline: as §1
Lung [19] = test: Drug uptake in lung of BALB/c nude mouse xenografted with human U87MG cells over expressing […] integrin at 0.148 MBq/0.1 mL, iv after 60 mins by gamma counting; format: ADME, organism-based, U-87MG ATCC; conditions: in vivo, 1 h; outline: as §1
Liver [20] = test: Drug uptake in liver of BALB/c nude mouse xenografted with human U87MG cells over expressing […] integrin at 0.148 MBq/0.1 mL, iv after 60 mins by gamma counting; format: ADME, organism-based, U-87MG ATCC; conditions: in vivo, 1 h; outline: as §1
Spleen [21] = test: Drug uptake in spleen of BALB/c nude mouse xenografted with human U87MG cells over expressing […] integrin at 0.148 MBq/0.1 mL, iv after 60 mins by gamma counting; format: ADME, organism-based, U-87MG ATCC; conditions: in vivo, 1 h; outline: as §1
Stomach [22] = test: Drug uptake in stomach of BALB/c nude mouse xenografted with human U87MG cells over expressing […] integrin at 0.148 MBq/0.1 mL, iv after 60 mins by gamma counting; format: ADME, organism-based, U-87MG ATCC; conditions: in vivo, 1 h; outline: as §1
Intestine [23] = test: Drug uptake in intestine of BALB/c nude mouse xenografted with human U87MG cells over expressing […] integrin at 0.148 MBq/0.1 mL, iv after 60 mins by gamma counting; format: ADME, organism-based, U-87MG ATCC; conditions: in vivo, 1 h; outline: as §1
Kidney [24] = test: Drug uptake in kidney of BALB/c nude mouse xenografted with human U87MG cells over expressing […] integrin at 0.148 MBq/0.1 mL, iv after 60 mins by gamma counting; format: ADME, organism-based, U-87MG ATCC; conditions: in vivo, 1 h; outline: as §1
Bone [25] = test: Drug uptake in bone of BALB/c nude mouse xenografted with human U87MG cells over expressing […] integrin at 0.148 MBq/0.1 mL, iv after 60 mins by gamma counting; format: ADME, organism-based, Bone element, U-87MG ATCC; conditions: in vivo, 1 h; outline: as §1
[26] = Drug uptake in human U87MG cells over expressing […] integrin xenografted in BALB/c nude mouse tumor at 0.148 MBq/0.1 mL after 1 hr by gamma counting in presence of 3 mg/kg c(RGDyk); format: ADME, organism-based, Neoplasm, U-87MG ATCC; parameters: dose 3 mg/kg; conditions: in vivo; outline: as §1
[27] = Drug uptake in human U87MG cells over expressing […] integrin xenografted in BALB/c nude mouse tumor at 11.1 MBq/0.1 mL, iv after 1 hr by PET/CT imaging; format: ADME, organism-based, Neoplasm, U-87MG ATCC; conditions: in vivo; outline: as §2
[28] = Drug uptake in human U87MG cells overexpressing […] integrin xenografted in BALB/c nude mouse tumor at 11.1 MBq/0.1 mL after 1 hr by PET/CT imaging in presence of 3 mg/kg c(RGDyk); format: ADME, organism-based, Neoplasm, U-87MG ATCC; parameters: dose 3 mg/kg; conditions: in vivo; outline: as §2
Heart [29] = test: Drug uptake in heart of BALB/c nude mouse xenografted with human U87MG cells over expressing […] integrin at 0.148 MBq/0.1 mL after 60 mins by gamma counting in presence of 3 mg/kg c(RGDyk); format: ADME, organism-based, U-87MG ATCC; parameters: dose 3 mg/kg; conditions: in vivo, 1 h; outline: as §1
[30] = Drug uptake in human U87MG cells overexpressing alphavbeta3 integrin xenografted in BALB/c nude mouse tumor at 11.1 MBq/0.1 mL after 2 hrs by PET/CT imaging in presence of 3 mg/kg c(RGDyk); conditions: in vivo

## N=C(N)NCCC[C@@H]1NC(=O)[C@H](CCCCNC(=S)Nc2ccc(CN3CCN4CCN(CC3)CC(=O)[O][Al]([18F])[O]C(=O)C4)cc2)NC(=O)[C@@H](Cc2ccc(O)cc2)NC(=O)[C@H](CC(=O)O)NC(=O)CNC1=O
Pancreas [1]
  Drug uptake: Not Active
Blood [2]
  Drug uptake: Not Active
Muscle tissue [3]
  Drug uptake: Not Active
Lung [4]
  Drug uptake: Not Active
Liver [5]
  Drug uptake: Not Active
Spleen [6]
  Drug uptake: Not Active
Stomach [7]
  Drug uptake: Not Active
Intestine [8]
  Drug uptake: Not Active
Kidney [9]
  Drug uptake: Not Active
Bone [10]
  Drug uptake: Not Active
[11]
  SUV: 3.77
Urinary bladder
  Drug uptake: Active
[12]
  remaining at 4 h: > 95%
[13]
  remaining at 4 h: > 95%
[14]
  Drug uptake: 4.41 % ID/g
Blood [15]
  Drug uptake: Active
Muscle tissue [16]
  Drug uptake: Active
Pancreas [17]
  Drug uptake: Active
Heart [18]
  Drug uptake: Active
Lung [19]
  Drug uptake: Active
Liver [20]
  Drug uptake: Active
Spleen [21]
  Drug uptake: Active
Stomach [22]
  Drug uptake: Active
Intestine [23]
  Drug uptake: Active
Kidney [24]
  Drug uptake: Active
Bone [25]
  Drug uptake: Active
[26]
  Drug uptake: 1.33 % ID/g
[27]
  SUV: 7.42
[28]
  SUV: 0.72
Heart [29]
  Drug uptake: Not Active
[30]
  SUV: 0.42
